Assay results of several laboratories.
Protocols differ between the studies behind these lines. pEC50, pIC50, pKd, pKi: −log10 of the molar value.
CNR2: Cannabinoid receptor 2 (CNR2, Homo sapiens, UniProt P34972)
F10: Coagulation factor X (F10, Homo sapiens, UniProt P00742)
Ribonuclease H1: Ribonuclease H1 (Homo sapiens, UniProt O60930)

Compound	target	read-out	mode	method	setting	quantity	value
CCCCC/C=C\[C@H](C)/C=C\C/C=C\Cc1ccccc1CCCC(=O)N[C@H](C)CO	CNR2	β-arrestin recruitment	agonist	–	–	pEC50	6.67
CC(C)(NC(=O)c1nn(CCCCCF)c2ccccc12)c1cccc(C(N)=O)c1	CNR2	ligand displacement	–	radioligand	cell membranes	pKi	6.89
O=[N+]([O-])c1ccc(O)c([N+](=O)[O-])c1	Casein kinase I isoform alpha (CSNK1A1, Homo sapiens, UniProt P48729)	binding	–	SPR	–	pKd	< 4.30
CCCC[C@H](NC(C)=O)C(=O)N[C@H]1CC(=O)NCCCC[C@@H](C(=O)N2CCC[C@@H]2C(=O)N[C@@H](C(=O)N2CCC[C@@H]2C(N)=O)C(C)C)NC(=O)[C@H](Cc2c[nH]c3ccccc23)NC(=O)[C@H](CCCNC(=N)N)NC(=O)[C@@H](Cc2ccccc2)NC(=O)[C@@H]2CCCN2C1=O	Melanocortin receptor 5 (MC5R, Homo sapiens, UniProt P33032)	cAMP	agonist	–	–	pEC50	9.41
CC(C)(NC(=O)c1nn(Cc2ccc(C#N)cc2)c2ccccc12)c1cccc(C(N)=O)c1	CNR2	ligand displacement	–	radioligand	cell membranes	pKi	6.54
CCCCCc1ccccc1C/C=C\C/C=C\C/C=C\CCCC(=O)N[C@H](C)CO	CNR2	cAMP	agonist	–	–	pEC50	6.17
COc1cc2c(cc1OC)CN(CCc1ccc(NC(=O)c3cccc4c(=O)c5cccc(OC)c5[nH]c34)cc1)CC2	D(1B) dopamine receptor (DRD5, Homo sapiens, UniProt P21918)	cell-free assay	–	–	–	pKi	< 5.00
CCCCC/C=C\[C@H](C)/C=C\C/C=C\Cc1ccccc1CCCC(=O)OC(CO)CO	CNR2	cAMP	agonist	–	–	pEC50	5.95
CS(=O)(=O)N[C@@H](CCC(N)=O)C(=O)N[C@@H](Cc1ccccc1)C(=O)N[C@@H](CCCNC(=N)N)C(=O)c1nc2ccccc2s1	F10	cell-free assay	–	–	–	pKi	7.80
CC(C)(NC(=O)c1nn(CC2CCCC2)c2ccccc12)c1cccc(C(N)=O)c1	CNR2	ligand displacement	–	radioligand	cell membranes	pKi	6.96
c1cncc([C@@H]2CCCN2)c1	Neuronal acetylcholine receptor; alpha2/beta2 (Rattus norvegicus, UniProt P12389+P12390)	cell-free assay	–	radioligand	–	pKi	7.06
C[C@H](NC(=O)[C@H](CCC(N)=O)NC(=O)CCCCNC(=N)N)C(=O)N[C@@H](CCCNC(=N)N)C(=O)c1nc2ccccc2s1	F10	cell-free assay	–	–	–	pKi	7.07
O=c1c(-c2ccccc2)c(O)c2cc(-c3cccc(-c4ccccc4)c3)cnc2n1O	Ribonuclease H1	enzyme activity	inhibitor	–	–	pIC50	< 5.00
CC[C@H](C)[C@@H](C(=O)N1CCC[C@H]1c1nccs1)N(C)C(=O)[C@H](CC(C)C)N(C)C(=O)[C@H](Cc1ccc(OC)cc1)N(C)C(=O)/C=C(\C)OC	CNR2	ligand displacement	–	radioligand	–	pIC50	5.21
CCCCC/C=C\C/C=C\C/C=C\Cc1ccccc1CCCC(=O)N[C@H](C)CO	CNR2	cAMP	agonist	–	–	pEC50	7.90
Cc1ccc(NC(=O)c2c(Nc3ccccc3)[nH]c(=O)n(O)c2=O)cc1	Ribonuclease H1	enzyme activity	inhibitor	–	–	pIC50	< 5.00
